Reference: ChEMBL document CHEMBL3588757, “Structure-based design, synthesis and biological testing of piperazine-linked bis-epipodophyllotoxin etoposide analogs” (Bioorg Med Chem, 2015)

Experiments:
Assay type in all cases: functional
UACC-62 [1] = assay: Cytotoxicity against human UACC62 cells assessed as cell growth at 0.5 uM by SRB assay; details: read-out: Activity
CCRF-CEM = assay: Cytotoxicity against human CCRF-CEM cells assessed as cell growth at 0.05 uM by SRB assay; details: read-out: Activity
HCT-116 [2] = assay: Cytotoxicity against human HCT116 cells assessed as cell growth at 0.05 uM by SRB assay; details: read-out: Activity
How it was run: (§1)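 Measured in the NCI-60 human tumour cell line panel using five-dose testing. Growth was recorded at each dose for each cell line, and a GI50 was derived for each line.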

SK-MEL-28 = assay: Cytotoxicity against human SK-MEL-28 cells assessed as cell growth at 5 uM by SRB assay; details: read-out: Activity
SF-295 = assay: Cytotoxicity against human SF295 cells assessed as cell growth at 0.005 uM by SRB assay; details: read-out: Activity
SK-OV-3 [3] = assay: Cytotoxicity against human SKOV3 cells assessed as cell growth at 5 uM by SRB assay; details: read-out: Activity
IGROV-1 = assay: Cytotoxicity against human IGROV1 cells assessed as cell growth at 0.05 uM by SRB assay; details: read-out: Activity; how it was run: as §1
PC-3 [4] = assay: Cytotoxicity against human PC3 cells assessed as cell growth at 5 uM by SRB assay; details: read-out: Activity
786-0 [5] = assay: Cytotoxicity against human 786-0 cells assessed as cell growth at 50 uM by SRB assay; details: read-out: Activity
KM12 = assay: Cytotoxicity against human KM12 cells assessed as cell growth at 50 uM by SRB assay; details: read-out: Activity
HCT-116 [6] = assay: Cytotoxicity against human HCT116 cells by SRB assay; how it was run: as §1
HCT-116 [7] = assay: Cytotoxicity against human HCT116 cells assessed as cell growth at 0.005 uM by SRB assay; details: read-out: Activity; how it was run: as §1
HOP-92 [8] = assay: Cytotoxicity against human HOP92 cells assessed as cell growth at 0.5 uM by SRB assay; details: read-out: Activity; how it was run: as §1
RPMI-8226 [9] = assay: Cytotoxicity against human RPMI8226 cells assessed as cell growth at 5 uM by SRB assay; details: read-out: Activity
SK-OV-3 [10] = assay: Cytotoxicity against human SKOV3 cells assessed as cell growth at 0.05 uM by SRB assay; details: read-out: Activity
SNB-75 = assay: Cytotoxicity against human SNB75 cells assessed as cell growth at 0.005 uM by SRB assay; details: read-out: Activity
NCI-H522 [11] = assay: Cytotoxicity against human NCI-H522 cells by SRB assay
How it was run: (§2)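 NCI-60 panel screen; 5-dose testing giving GI50 per cell line, plus a single 10 µM one-dose test. Method details not given beyond the NCI screen.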

HCT-116 [12] = assay: Cytotoxicity against human HCT116 cells assessed as cell growth at 50 uM by SRB assay; details: read-out: Activity; how it was run: as §1
RPMI-8226 [13] = assay: Cytotoxicity against human RPMI8226 cells assessed as cell growth at 0.005 uM by SRB assay; details: read-out: Activity
A549 = assay: Cytotoxicity against human A549/ATCC cells assessed as cell growth at 0.05 uM by SRB assay; details: read-out: Activity
A498 [14] = assay: Cytotoxicity against human A498 cells assessed as cell growth at 0.05 uM by SRB assay; details: read-out: Activity
PC-3 [15] = assay: Cytotoxicity against human PC3 cells assessed as cell growth at 0.005 uM by SRB assay; details: read-out: Activity
SK-OV-3 [16] = assay: Cytotoxicity against human SKOV3 cells by SRB assay; how it was run: as §2
HOP-92 [17] = assay: Cytotoxicity against human HOP92 cells assessed as cell growth at 0.005 uM by SRB assay; details: read-out: Activity; how it was run: as §1
CAKI-1 = assay: Cytotoxicity against human Caki1 cells assessed as cell growth at 5 uM by SRB assay; details: read-out: Activity
786-0 [18] = assay: Cytotoxicity against human 786-0 cells by SRB assay
T47D = assay: Cytotoxicity against human T47D cells assessed as cell growth at 0.5 uM by SRB assay; details: read-out: Activity
A498 [19] = assay: Cytotoxicity against human A498 cells by SRB assay
MOLT-4 = assay: Cytotoxicity against human MOLT4 cells assessed as cell growth at 0.005 uM by SRB assay; details: read-out: Activity
NCI-H226 [20] = assay: Cytotoxicity against human NCI-H226 cells assessed as cell growth at 50 uM by SRB assay; details: read-out: Activity
SK-MEL-5 = assay: Cytotoxicity against human SK-MEL-5 cells assessed as cell growth at 5 uM by SRB assay; details: read-out: Activity
NCI-H460 = assay: Cytotoxicity against human NCI-H460 cells assessed as cell growth at 0.005 uM by SRB assay; details: read-out: Activity
NCI-H226 [21] = assay: Cytotoxicity against human NCI-H226 cells assessed as cell growth at 0.005 uM by SRB assay; details: read-out: Activity
OVCAR-5 = assay: Cytotoxicity against human OVCAR5 cells assessed as cell growth at 50 uM by SRB assay; details: read-out: Activity
HOP-62 = assay: Cytotoxicity against human HOP62 cells assessed as cell growth at 0.005 uM by SRB assay; details: read-out: Activity; how it was run: as §1
U-251 = assay: Cytotoxicity against human U251 cells assessed as cell growth at 50 uM by SRB assay; details: read-out: Activity
MDA-MB-435 = assay: Cytotoxicity against human MDA-MB-435 cells by SRB assay; how it was run: as §2
MDA-MB-231 = assay: Cytotoxicity against human MDA-MB-231/ATCC cells by SRB assay; how it was run: as §2
UACC-62 [22] = assay: Cytotoxicity against human UACC62 cells assessed as cell growth at 0.005 uM by SRB assay; details: read-out: Activity
NCI-H522 [23] = assay: Cytotoxicity against human NCI-H522 cells assessed as cell growth at 0.05 uM by SRB assay; details: read-out: Activity
MCF7 = assay: Cytotoxicity against human MCF7 cells assessed as cell growth at 50 uM by SRB assay; details: read-out: Activity
SN12C = assay: Cytotoxicity against human SN12C cells assessed as cell growth at 0.005 uM by SRB assay; details: read-out: Activity
NCI-H522 [24] = assay: Cytotoxicity against human NCI-H522 cells assessed as cell growth at 5 uM by SRB assay; details: read-out: Activity
[25] = read-out: LC50 (the source's name)
[26] = read-out: pLC50 (the source's name) (converted)

Q: `COc1cc([C@@H]2c3cc4c(cc3[C@@H](NC(=O)CN3CCN(CCCCCCCCCCN5CCN(CC(=O)N[C@@H]6c7cc8c(cc7[C@@H](c7cc(OC)c(O)c(OC)c7)[C@H]7C(=O)OC[C@@H]76)OCO8)CC5)CC3)[C@H]3COC(=O)[C@H]23)OCO4)cc(OC)c1O` was tested. Which growth at 0.5 µM (UACC-62 [1]) did it give?
A: 81%

Q: And the growth at 0.05 µM (CCRF-CEM)?
A: 62%

Q: What about the growth at 0.05 µM (HCT-116 [2]) of the same compound?
A: 77%

Q: What about the growth at 5 µM (SK-MEL-28) of the same compound?
A: 64%

Q: And the growth at 0.005 µM (SF-295)?
A: 92%

Q: And the growth at 5 µM (SK-OV-3 [3])?
A: 4%

Q: And the growth at 0.05 µM (IGROV-1)?
A: 83%

Q: What about the growth at 5 µM (PC-3 [4]) of the same compound?
A: 17%

Q: What about the growth at 50 µM (786-0 [5]) of the same compound?
A: -78%

Q: What about the growth at 50 µM (KM12) of the same compound?
A: -31%

Q: What about the GI50 (HCT-116 [6]; read-out: GI50) of the same compound?
A: 1 µM

Q: What about the CC50 (HCT-116 [6]; [25]) of the same compound?
A: 46.5 µM

Q: And the TGI (HCT-116 [6]; read-out: TGI)?
A: 3.46 µM

Q: What about the GI50 (HCT-116 [6]; read-out: pGI50 (converted)) of the same compound?
A: 1 µM

Q: And the CC50 (HCT-116 [6]; [26])?
A: 46.8 µM

Q: And the TGI (HCT-116 [6]; read-out: pTGI (converted))?
A: 3.47 µM

Q: And the growth at 0.005 µM (HCT-116 [7])?
A: 99%

Q: What about the growth at 0.5 µM (HOP-92 [8]) of the same compound?
A: 21%

Q: What about the growth at 5 µM (RPMI-8226 [9]) of the same compound?
A: -15%

Q: What about the growth at 0.05 µM (SK-OV-3 [10]) of the same compound?
A: 85%

Q: And the growth at 0.005 µM (SNB-75)?
A: 95%

Q: And the GI50 (NCI-H522 [11]; read-out: GI50)?
A: 0.032 µM

Q: What about the CC50 (NCI-H522 [11]; [25]) of the same compound?
A: 4.38 µM

Q: What about the TGI (NCI-H522 [11]; read-out: TGI) of the same compound?
A: 0.797 µM

Q: And the GI50 (NCI-H522 [11]; read-out: pGI50 (converted))?
A: 0.0324 µM

Q: What about the CC50 (NCI-H522 [11]; [26]) of the same compound?
A: 4.37 µM

Q: What about the TGI (NCI-H522 [11]; read-out: pTGI (converted)) of the same compound?
A: 0.794 µM

Q: And the growth at 50 µM (HCT-116 [12])?
A: -51%

Q: What about the growth at 0.005 µM (RPMI-8226 [13]) of the same compound?
A: 89%

Q: And the growth at 0.05 µM (A549)?
A: 29%

Q: What about the growth at 0.05 µM (A498 [14]) of the same compound?
A: 72%

Q: What about the growth at 0.005 µM (PC-3 [15]) of the same compound?
A: 99%

Q: And the GI50 (SK-OV-3 [16]; read-out: GI50)?
A: 0.557 µM

Q: What about the CC50 (SK-OV-3 [16]; [25]) of the same compound?
A: 16.5 µM

Q: What about the TGI (SK-OV-3 [16]; read-out: TGI) of the same compound?
A: 5.43 µM

Q: And the GI50 (SK-OV-3 [16]; read-out: pGI50 (converted))?
A: 0.562 µM

Q: What about the CC50 (SK-OV-3 [16]; [26]) of the same compound?
A: 16.6 µM

Q: And the TGI (SK-OV-3 [16]; read-out: pTGI (converted))?
A: 5.37 µM

Q: And the growth at 0.005 µM (HOP-92 [17])?
A: 91%

Q: What about the growth at 5 µM (CAKI-1) of the same compound?
A: 28%

Q: And the GI50 (786-0 [18]; read-out: GI50)?
A: 0.209 µM

Q: And the CC50 (786-0 [18]; [25])?
A: 18.7 µM

Q: And the TGI (786-0 [18]; read-out: TGI)?
A: 2.34 µM

Q: And the GI50 (786-0 [18]; read-out: pGI50 (converted))?
A: 0.209 µM

Q: What about the CC50 (786-0 [18]; [26]) of the same compound?
A: 18.6 µM

Q: And the TGI (786-0 [18]; read-out: pTGI (converted))?
A: 2.34 µM

Q: What about the growth at 0.5 µM (T47D) of the same compound?
A: 49%

Q: And the CC50 (A498 [19]; [25])?
A: 14.6 µM

Q: And the GI50 (A498 [19]; read-out: pGI50 (converted))?
A: 0.513 µM

Q: And the CC50 (A498 [19]; [26])?
A: 14.8 µM

Q: What about the TGI (A498 [19]; read-out: pTGI (converted)) of the same compound?
A: 3.55 µM

Q: What about the growth at 0.005 µM (MOLT-4) of the same compound?
A: 88%

Q: What about the growth at 50 µM (NCI-H226 [20]) of the same compound?
A: -95%

Q: What about the growth at 5 µM (SK-MEL-5) of the same compound?
A: 52%

Q: What about the growth at 0.005 µM (NCI-H460) of the same compound?
A: 91%

Q: And the growth at 0.005 µM (NCI-H226 [21])?
A: 92%

Q: And the growth at 50 µM (OVCAR-5)?
A: -88%

Q: What about the growth at 0.005 µM (HOP-62) of the same compound?
A: 88%

Q: What about the growth at 50 µM (U-251) of the same compound?
A: -79%

Q: And the GI50 (MDA-MB-435; read-out: GI50)?
A: 0.295 µM

Q: What about the TGI (MDA-MB-435; read-out: TGI) of the same compound?
A: 1.23 µM

Q: What about the GI50 (MDA-MB-435; read-out: pGI50 (converted)) of the same compound?
A: 0.295 µM

Q: What about the TGI (MDA-MB-435; read-out: pTGI (converted)) of the same compound?
A: 1.23 µM

Q: And the GI50 (MDA-MB-231; read-out: GI50)?
A: 0.958 µM

Q: What about the CC50 (MDA-MB-231; [25]) of the same compound?
A: 18.3 µM

Q: What about the TGI (MDA-MB-231; read-out: TGI) of the same compound?
A: 2.28 µM

Q: And the GI50 (MDA-MB-231; read-out: pGI50 (converted))?
A: 0.955 µM

Q: And the CC50 (MDA-MB-231; [26])?
A: 18.2 µM

Q: And the TGI (MDA-MB-231; read-out: pTGI (converted))?
A: 2.29 µM

Q: What about the growth at 0.005 µM (UACC-62 [22]) of the same compound?
A: 91%

Q: And the growth at 0.05 µM (NCI-H522 [23])?
A: 39%

Q: And the growth at 50 µM (MCF7)?
A: -60%

Q: What about the growth at 0.005 µM (SN12C) of the same compound?
A: 94%

Q: What about the growth at 5 µM (NCI-H522 [24]) of the same compound?
A: -54%
